Measurements pooled from the literature.
Protocols differ between the studies behind these lines.
Target: NUAK family SNF1-like kinase 1 (NUAK1, Homo sapiens, UniProt O60285)
Observed: enzyme activity
Mode: inhibitor
Sequence (O60285 1-661, as in one of the studies): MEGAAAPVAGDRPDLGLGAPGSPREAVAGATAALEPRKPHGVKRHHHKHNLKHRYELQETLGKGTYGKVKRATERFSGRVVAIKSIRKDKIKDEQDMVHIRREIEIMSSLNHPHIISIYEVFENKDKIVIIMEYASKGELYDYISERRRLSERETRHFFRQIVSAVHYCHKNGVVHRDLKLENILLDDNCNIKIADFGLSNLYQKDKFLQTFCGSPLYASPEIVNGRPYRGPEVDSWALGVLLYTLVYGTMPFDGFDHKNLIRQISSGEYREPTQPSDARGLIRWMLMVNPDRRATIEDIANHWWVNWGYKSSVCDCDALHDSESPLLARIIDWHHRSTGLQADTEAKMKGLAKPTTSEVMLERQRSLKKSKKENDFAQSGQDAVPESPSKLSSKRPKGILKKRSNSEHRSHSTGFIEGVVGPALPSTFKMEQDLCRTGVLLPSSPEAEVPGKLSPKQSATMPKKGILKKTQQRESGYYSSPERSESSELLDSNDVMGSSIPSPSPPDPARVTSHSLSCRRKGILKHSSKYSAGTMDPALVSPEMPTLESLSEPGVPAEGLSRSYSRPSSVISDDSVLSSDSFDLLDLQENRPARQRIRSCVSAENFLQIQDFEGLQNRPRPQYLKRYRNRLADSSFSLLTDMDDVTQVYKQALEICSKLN

Structure (SMILES)	method	concentration	remaining activity [%]
CC(C)(O)[C@H]1CC[C@H](Nc2ccc3ncc(-c4cccc(C(F)(F)F)c4)n3n2)CC1		1 µM	72
Cc1ccc(C(=O)Nc2ccc(CN3CCN(C)CC3)c(C(F)(F)F)c2)cc1C#Cc1cnc2cccnn12		23.5 nM	85
NS(=O)(=O)c1ccc(CNc2nc(Nc3cccc(CN4CCOCC4)c3)ncc2C2CC2)cc1	radiometric	1 µM	83
CC(C)(C)c1nc(-c2cccc(NS(=O)(=O)c3c(F)cccc3F)c2F)c(-c2ccnc(N)n2)s1	radiometric	1 µM	101
O=C(Nc1cnn(-c2csc(C(=O)NC3COC3)c2)c1)Nc1ccccc1Cl		5 µM	97.9
Cn1c(=O)n(-c2ccc(C(C)(C)C#N)cc2)c2c3cc(-c4cnc5ccccc5c4)ccc3ncc21		10 µM	44
Cc1nn(CC(F)(F)F)cc1Nc1nccc(NCCCNC(=O)C2CCC2)n1	radiometric	1 µM	86
COc1cc(Cl)c(C(=O)N[C@@H](CN[C@H]2CC[C@@H](N)CC2)Cc2ccc(C#N)cc2)cc1-c1ccc(CN[C@H](C)c2ccc(C)cc2)o1		1 µM	92
NS(=O)(=O)c1ccc(CNc2nc(Nc3cccc(NC(=O)N4CCCC4)c3)ncc2C2CC2)cc1	radiometric	1 µM	89
CC(C)(C)c1nc2c(s1)c1nc(N)ncc1c1ccc(NS(=O)(=O)c3c(F)cccc3F)c(F)c12	radiometric	1 µM	95
Cc1sc(C(=O)NC2COC2)cc1-n1cc(NC(=O)Nc2c(F)cccc2Cl)cn1		10 µM	96.9
Oc1cccc(-c2nc(N3CCOCC3)c3oc4ncccc4c3n2)c1		10 µM	98
COc1cc(Nc2cnc(C#N)c(O[C@H](C)CN(C)C)n2)ncc1-c1cnn(C)c1	radiometric	10 µM	7
O=C(Nc1cccc(Nc2ncc(Br)c(NCCc3cnc[nH]3)n2)c1)N1CCCC1	radiometric	1 µM	1
Cc1cnc(NC2CCOCC2)nc1-n1cnc(C(=O)NC(CN)c2cc(F)cc(Cl)c2)c1 (stereo not drawn)	radiometric	1 µM	67
